Source: ChEMBL document CHEMBL3124843, “Synthesis, cytostatic, antimicrobial, and anti-HCV activity of 6-substituted 7-(het)aryl-7-deazapurine ribonucleosides” (J Med Chem, 2014)
The source made the active and inactive calls. No rule for the calls is given here.

Columns and labels:
[1] = test system: CCRF-CEM; assay: Cytostatic activity against human CCRF-CEM cells after 72 hrs by MTT assay; format: functional, cell-based
In short: (§1)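 IC50 is the concentration that cuts cell growth by 50%, read by quantitative metabolic MTT staining after a 3-day treatment. The resistant sublines were made by raising the concentration of the cytotoxic drug step by step. CEM-DNR-bulk (daunorubicin-selected) stably overexpresses mrp-1. K562-TAX (paclitaxel-selected) expresses only mdr-1. HCT116p53−/− carries null p53 alleles. BJ and MRC-5 are nonmalignant fibroblasts.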

[2] = test system: HCT-116; assay: Cytostatic activity against human HCT116 cells after 72 hrs by MTT assay; format: functional, cell-based; details: HCT-116, 72 h; in short: as §1
[3] = test system: Staphylococcus aureus; assay: Antibacterial activity against methicillin-resistant Staphylococcus aureus MRSA 4591 after 24 hrs; format: functional, organism-based
[4] = Antiproliferative activity against human HeLaS3 cells after 72 hrs by XTT assay; format: functional, cell-based; details: HeLa S3, 72 h
In short: (§2)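 Antiproliferative test on HL-60 promyelocytic leukemia and HeLa S3 cervical carcinoma cells growing in liquid suspension.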

[5] = Cytotoxicity against human HuH7 cells infected with Hepatitis C virus subtype 2a; format: cell-based, Huh-7
[6] = test system: Candida tropicalis; assay: Antifungal activity against Candida tropicalis after 48 hrs; format: functional, organism-based
[7] = test system: BJ; assay: Cytostatic activity against human BJ cells after 72 hrs by MTT assay; format: ADME, cell-based; in short: as §1
[8] = test system: K562; assay: Cytostatic activity against human K562 cells after 72 hrs by MTT assay; format: functional, cell-based; details: K562, 72 h; in short: as §1
[9] = test system: CCRF-CEM; assay: Mitotic arrest in human CCRF-CEM cells assessed as pH3Ser10-positive cells at IC50 after 24 hrs by propidium iodide staining-based flow cytometric analysis (reference value: 1.4%); format: functional
[10] = test system: Candida parapsilosis; assay: Antifungal activity against Candida parapsilosis after 48 hrs; format: functional, organism-based
[11] = test system: CCRF-CEM; assay: Cell cycle arrest in human CCRF-CEM cells assessed as accumulation at sub-G1 phase at IC50 after 24 hrs by propidium iodide staining-based flow cytometric analysis (reference value: 9.6%); format: functional
[12] = test system: HCT-116; assay: Cytostatic activity against p53-deficient human HCT116 cells after 72 hrs by MTT assay; format: functional, cell-based; details: HCT-116, 72 h; in short: as §1
[13] = test system: CCRF-CEM; assay: Inhibition of RNA synthesis in human CCRF-CEM cells assessed as BrU-positive cells at IC50 after 24 hrs by propidium iodide staining-based flow cytometric analysis (reference value: 43.3%); format: functional; parameters: scale not given: the % may be the effect or the level left
[14] = test system: Pseudomonas aeruginosa; assay: Antibacterial activity against multi-resistant Pseudomonas aeruginosa A/16575 after 24 hrs; format: functional, organism-based
[15] = test system: Enterococcus faecalis; assay: Antibacterial activity against Enterococcus faecalis CCM 4224 after 24 hrs; format: functional, organism-based
[16] = test system: Pichia kudriavzevii; assay: Antifungal activity against Candida crusei after 48 hrs; format: functional, organism-based
[17] = test system: MRC5; assay: Cytostatic activity against human MRC5 cells after 72 hrs by MTT assay; format: ADME, cell-based; details: MRC5, 72 h; in short: as §1
[18] = Cytotoxicity against human HuH7 cells infected with Hepatitis C virus subtype 1b; format: cell-based, Huh-7
[19] = test system: HL-60; assay: Antiproliferative activity against human HL60 cells after 72 hrs by XTT assay; format: functional, cell-based; details: HL-60, 72 h; in short: as §2
[20] = Cytostatic activity against human CEM-DNR-bulk cells after 72 hrs by MTT assay; format: functional, cell-based; in short: as §1
[21] = test system: Candida albicans; assay: Antifungal activity against Candida albicans after 48 hrs; format: functional, organism-based
[22] = test system: Hepatitis C virus; assay: Antiviral activity against Hepatitis C virus subtype 2a infected in human HuH7 cells; format: functional, organism-based, Hepacivirus hominis; details: genotype 2a, Huh-7
[23] = test system: A549; assay: Cytostatic activity against human A549 cells after 72 hrs by MTT assay; format: functional, cell-based; details: A549, 72 h; in short: as §1
[24] = test system: Pseudomonas aeruginosa; assay: Antibacterial activity against Pseudomonas aeruginosa CCM 3955 after 24 hrs; format: functional, organism-based
[25] = test system: Escherichia coli; assay: Antibacterial activity against multi-resistant Escherichia coli C/16702 after 24 hrs; format: functional, organism-based
[26] = test system: Staphylococcus aureus; assay: Antibacterial activity against Staphylococcus aureus CCM 3953 after 24 hrs; format: functional, organism-based
[27] = test system: Escherichia coli; assay: Antibacterial activity against Escherichia coli CCM 3954 after 24 hrs; format: functional, organism-based
[28] = test system: HepG2; assay: Antiproliferative activity against human HepG2 cells after 72 hrs by XTT assay; format: functional, cell-based; details: HepG2, 72 h
[29] = test system: Hepatitis C virus; assay: Antiviral activity against Hepatitis C virus subtype 1b infected in human HuH7 cells; format: functional, organism-based, Hepacivirus hominis; details: genotype 1b, Huh-7
[30] = test system: Staphylococcus haemolyticus; assay: Antibacterial activity against methicillin-resistant Staphylococcus haemolyticus A/16568 after 24 hrs; format: functional, organism-based
[31] = test system: K562; assay: Cytostatic activity against paclitaxel-resistant human K562 cells after 72 hrs by MTT assay; format: functional, cell-based; details: K562, 72 h; in short: as §1
[32] = test system: CCRF-CEM; assay: Cell cycle arrest in human CCRF-CEM cells assessed as accumulation at G1 phase at IC50 after 24 hrs by propidium iodide staining-based flow cytometric analysis (reference value: 41%); format: functional

| SMILES | IC50 [1] [nM] | IC50 [2] [nM] | Activity [3] | IC50 [4] [nM] | CC50 [5] [nM] | Activity [6] | IC50 [7] [nM] | IC50 [8] [nM] | Activity [9] [%] | Activity [10] | IC50 [12] [nM] | Activity [13] [%] | Activity [14] | Activity [15] | Activity [16] | IC50 [17] [nM] | CC50 [18] [nM] | IC50 [19] [nM] | IC50 [20] [nM] | Activity [21] | other results |
| --- | --- | --- | --- | --- | --- | --- | --- | --- | --- | --- | --- | --- | --- | --- | --- | --- | --- | --- | --- | --- | --- |
| CN(C)c1ncnc2c1c(I)cn2[C@@H]1O[C@H](CO)[C@@H](O)[C@H]1O | 1590 | 90 | inactive | 190 | > 44000 | inactive | 45700 | 70 | 1.3 | inactive | 120 | 4.8 | inactive | inactive | inactive | 91700 | > 44000 | 50 | 100 | inactive | Activity [11]: 9.4%; EC50 [22]: > 44000 nM; IC50 [23]: 340 nM; Activity [24]: inactive; Activity [25]: inactive; Activity [26]: inactive; Activity [27]: inactive; IC50 [28]: 13900 nM; EC50 [29]: 690 nM; Activity [30]: inactive; IC50 [31]: 50 nM |
| CN(C)c1ncnc2c1c(-c1ccco1)cn2[C@@H]1O[C@H](CO)[C@@H](O)[C@H]1O | 2910 | 250 | inactive | 1190 | > 44000 | inactive | > 100000 | 150 | 1.5 | inactive | 320 | 0.4 | inactive | inactive | inactive | > 100000 | > 44000 | 220 | 3140 | inactive | Activity [32]: 31%; EC50 [22]: 1350 nM; IC50 [23]: 4600 nM; Activity [24]: inactive; Activity [25]: inactive; Activity [26]: inactive; Activity [27]: inactive; IC50 [28]: > 15000 nM; EC50 [29]: 1490 nM; Activity [30]: inactive; IC50 [31]: 1280 nM |
| CN(C)c1ncnc2c1c(-c1ccsc1)cn2[C@@H]1O[C@H](CO)[C@@H](O)[C@H]1O | 3480 | > 20000 | inactive | > 15000 | > 44000 | inactive | > 100000 | 530 | 0.7 | inactive | > 20000 | 0.7 | inactive | inactive | inactive | > 100000 | > 44000 | 1920 | > 20000 | inactive | Activity [11]: 6.8%; EC50 [22]: > 44000 nM; IC50 [23]: > 20000 nM; Activity [24]: inactive; Activity [25]: inactive; Activity [26]: inactive; Activity [27]: inactive; IC50 [28]: > 20000 nM; EC50 [29]: 38400 nM; Activity [30]: inactive; IC50 [31]: > 20000 nM |
| COc1ncnc2c1c(I)cn2[C@@H]1O[C@H](CO)[C@@H](O)[C@H]1O | 1150 | > 20000 | inactive | 14300 | > 44000 | inactive | 91000 | > 20000 | 0.9 | inactive | > 20000 | 0.2 | inactive | inactive | inactive | 63000 | > 44000 | 2300 | > 20000 | inactive | Activity [11]: 6%; EC50 [22]: > 44000 nM; IC50 [23]: > 20000 nM; Activity [24]: inactive; Activity [25]: inactive; Activity [26]: inactive; Activity [27]: inactive; IC50 [28]: > 20000 nM; EC50 [29]: > 44000 nM; Activity [30]: inactive; IC50 [31]: 14800 nM |
| C#Cc1cn([C@@H]2O[C@H](CO)[C@@H](O)[C@H]2O)c2ncnc(N(C)C)c12 | 90 | 180 | inactive | 810 | > 44000 | inactive | 410 | 110 | 1.3 | inactive | 290 | 8.6 | inactive | inactive | inactive | 36100 | > 44000 | 290 | 240 | inactive | Activity [11]: 8.9%; EC50 [22]: 100 nM; IC50 [23]: 390 nM; Activity [24]: inactive; Activity [25]: inactive; Activity [26]: inactive; Activity [27]: inactive; IC50 [28]: 1320 nM; EC50 [29]: 70 nM; Activity [30]: inactive; IC50 [31]: 260 nM |
| COc1ncnc2c1c(-c1ccsc1)cn2[C@@H]1O[C@H](CO)[C@@H](O)[C@H]1O | 2570 | 120 | inactive | 3350 | > 44000 | inactive | 64300 | 90 | 2.9 | inactive | 140 | 0.5 | inactive | inactive | inactive | 75300 | > 44000 | 130 | 7640 | inactive | Activity [11]: 75%; EC50 [22]: > 44000 nM; IC50 [23]: 5170 nM; Activity [24]: inactive; Activity [25]: inactive; Activity [26]: inactive; Activity [27]: inactive; IC50 [28]: 430 nM; EC50 [29]: 550 nM; Activity [30]: inactive; IC50 [31]: 3450 nM |
| CSc1ncnc2c1c(-c1ccco1)cn2[C@@H]1O[C@H](CO)[C@@H](O)[C@H]1O | 50 | 20 | inactive | 540 | > 44000 | inactive | 260 | 40 | 0.7 | inactive | 10 | 5 | inactive | inactive | inactive | 73900 | 38600 | 120 | 230 | inactive | Activity [11]: 7.9%; EC50 [22]: 50 nM; IC50 [23]: 50 nM; Activity [24]: inactive; Activity [25]: inactive; Activity [26]: inactive; Activity [27]: inactive; IC50 [28]: 220 nM; EC50 [29]: 70 nM; Activity [30]: inactive; IC50 [31]: 210 nM |
